# Measured values from ChEMBL document CHEMBL4715736, “Identification of anticancer agents based on the thieno[2,3-b]pyridine and 1H-pyrazole molecular scaffolds” (2016).
# Legend:
# Format in all cases: functional
# [1] = tested on: MOLT-4; assay: Growth inhibition of human MOLT-4 cells assessed as cell growth at 0.01 uM incubated for 48 hrs by sulforhodamine B assay relative to control; conditions: read-out: Activity
# [2] = tested on: HCT-116; assay: Growth inhibition of human HCT-116 cells assessed as cell growth at 0.01 uM incubated for 48 hrs by sulforhodamine B assay relative to control; conditions: read-out: Activity
# [3] = tested on: SW-620; assay: Growth inhibition of human SW-620 cells assessed as cell growth at 0.01 uM incubated for 48 hrs by sulforhodamine B assay relative to control; conditions: read-out: Activity
# [4] = tested on: UACC-257; assay: Growth inhibition of human UACC-257 cells assessed as cell growth at 0.01 uM incubated for 48 hrs by sulforhodamine B assay relative to control; conditions: read-out: Activity
# [5] = tested on: MDA-MB-231; assay: Growth inhibition of human MDA-MB-231 cells assessed as cell growth at 0.01 uM incubated for 48 hrs by sulforhodamine B assay relative to control; conditions: read-out: Activity
# [6] = tested on: CCRF-CEM; assay: Growth inhibition of human CCRF-CEM cells assessed as cell growth at 0.1 uM incubated for 48 hrs by sulforhodamine B assay relative to control; conditions: read-out: Activity
# Procedure, shortened: (§1)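 NCI Developmental Therapeutics Program NCI60 panel. Compounds that were active in the 10 µM one-dose screen went on to dose–response testing. Growth at each concentration is expressed relative to untreated control (100%). GI50 (concentration giving 50% of maximal inhibition of proliferation) and TGI (concentration giving total growth inhibition) were derived from the curves.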
# [7] = tested on: MOLT-4; assay: Growth inhibition of human MOLT-4 cells assessed as cell growth at 0.1 uM incubated for 48 hrs by sulforhodamine B assay relative to control; conditions: read-out: Activity
# [8] = tested on: RPMI-8226; assay: Growth inhibition of human RPMI-8226 cells assessed as cell growth at 0.1 uM incubated for 48 hrs by sulforhodamine B assay relative to control; conditions: read-out: Activity
# [9] = tested on: NCI-H460; assay: Growth inhibition of human NCI-H460 cells assessed as cell growth at 0.1 uM incubated for 48 hrs by sulforhodamine B assay relative to control; conditions: read-out: Activity
# [10] = tested on: HT-29; assay: Growth inhibition of human HT-29 cells assessed as cell growth at 0.1 uM incubated for 48 hrs by sulforhodamine B assay relative to control; conditions: read-out: Activity
# [11] = tested on: LOX IMVI; assay: Growth inhibition of human LOX IMVI cells assessed as cell growth at 0.1 uM incubated for 48 hrs by sulforhodamine B assay relative to control; conditions: read-out: Activity
# [12] = tested on: MDA-MB-435; assay: Growth inhibition of human MDA-MB-435 cells assessed as cell growth at 0.1 uM incubated for 48 hrs by sulforhodamine B assay relative to control; conditions: read-out: Activity
# [13] = tested on: OVCAR-4; assay: Growth inhibition of human OVCAR-4 cells assessed as cell growth at 0.1 uM incubated for 48 hrs by sulforhodamine B assay relative to control; conditions: read-out: Activity
# [14] = tested on: A498; assay: Growth inhibition of human A498 cells assessed as cell growth at 0.1 uM incubated for 48 hrs by sulforhodamine B assay relative to control; conditions: read-out: Activity; procedure, shortened: as §1
# [15] = tested on: TK-10; assay: Growth inhibition of human TK-10 cells assessed as cell growth at 0.1 uM incubated for 48 hrs by sulforhodamine B assay relative to control; conditions: read-out: Activity
# [16] = tested on: NCI-H322M; assay: Growth inhibition of human NCI-H322M cells assessed as cell growth at 1 uM incubated for 48 hrs by sulforhodamine B assay relative to control; conditions: read-out: Activity
# [17] = tested on: SF-295; assay: Growth inhibition of human SF-295 cells assessed as cell growth at 1 uM incubated for 48 hrs by sulforhodamine B assay relative to control; conditions: read-out: Activity
# [18] = tested on: SNB-19; assay: Growth inhibition of human SNB-19 cells assessed as cell growth at 1 uM incubated for 48 hrs by sulforhodamine B assay relative to control; conditions: read-out: Activity
# [19] = tested on: U-251; assay: Growth inhibition of human U-251 cells assessed as cell growth at 1 uM incubated for 48 hrs by sulforhodamine B assay relative to control; conditions: read-out: Activity
# [20] = tested on: LOX IMVI; assay: Growth inhibition of human LOX IMVI cells assessed as cell growth at 1 uM incubated for 48 hrs by sulforhodamine B assay relative to control; conditions: read-out: Activity
# [21] = tested on: UACC-257; assay: Growth inhibition of human UACC-257 cells assessed as cell growth at 1 uM incubated for 48 hrs by sulforhodamine B assay relative to control; conditions: read-out: Activity
# [22] = tested on: A498; assay: Growth inhibition of human A498 cells assessed as cell growth at 1 uM incubated for 48 hrs by sulforhodamine B assay relative to control; conditions: read-out: Activity; procedure, shortened: as §1
# [23] = tested on: MCF7; assay: Growth inhibition of human MCF7 cells assessed as cell growth at 1 uM incubated for 48 hrs by sulforhodamine B assay relative to control; conditions: read-out: Activity
# [24] = tested on: MDA-MB-468; assay: Growth inhibition of human MDA-MB-468 cells assessed as cell growth at 1 uM incubated for 48 hrs by sulforhodamine B assay relative to control; conditions: read-out: Activity
# [25] = tested on: NCI-H226; assay: Growth inhibition of human NCI-H226 cells assessed as cell growth at 100 uM incubated for 48 hrs by sulforhodamine B assay relative to control; conditions: read-out: Activity
# [26] = tested on: NCI-H322M; assay: Growth inhibition of human NCI-H322M cells assessed as cell growth at 100 uM incubated for 48 hrs by sulforhodamine B assay relative to control; conditions: read-out: Activity
# [27] = tested on: KM12; assay: Growth inhibition of human KM12 cells assessed as cell growth at 100 uM incubated for 48 hrs by sulforhodamine B assay relative to control; conditions: read-out: Activity
# [28] = tested on: IGROV-1; assay: Growth inhibition of human IGROV-1 cells assessed as cell growth at 100 uM incubated for 48 hrs by sulforhodamine B assay relative to control; conditions: read-out: Activity
# [29] = tested on: CAKI-1; assay: Growth inhibition of human CAKI-1 cells assessed as cell growth at 100 uM incubated for 48 hrs by sulforhodamine B assay relative to control; conditions: read-out: Activity; procedure, shortened: as §1
# [30] = tested on: PC-3; assay: Growth inhibition of human PC-3 cells assessed as cell growth at 100 uM incubated for 48 hrs by sulforhodamine B assay relative to control; conditions: read-out: Activity
# [31] = tested on: K562; assay: Growth inhibition of human K562 cells incubated for 48 hrs by sulforhodamine B assay
# Procedure, shortened: (§2)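 NCI60 panel at the NCI Developmental Therapeutics Program. Only compounds active in the 10 µM screen went to dose-response testing. GI50, the concentration giving 50% of maximal inhibition of proliferation, and TGI, the concentration giving total growth inhibition, were derived from the dose-response curves.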
# [32] = tested on: MOLT-4; assay: Growth inhibition of human MOLT-4 cells incubated for 48 hrs by sulforhodamine B assay; conditions: for CC50: read-out: LC50 (the source's name); procedure, shortened: as §2
# [33] = tested on: SF-295; assay: Growth inhibition of human SF-295 cells incubated for 48 hrs by sulforhodamine B assay
# Procedure, shortened: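 NCI DTP 60-line human tumour panel. Dose-response curves were run only for ligands active in the initial 10 µM screen. GI50 (concentration giving 50% of maximal inhibition of proliferation) and TGI (concentration giving total growth inhibition) were derived from these curves.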
# [34] = tested on: MDA-MB-231; assay: Growth inhibition of human MDA-MB-231 cells incubated for 48 hrs by sulforhodamine B assay; conditions: for CC50: read-out: LC50 (the source's name); procedure, shortened: as §2
# [35] = tested on: 786-0; assay: Growth inhibition of human 786-0 cells assessed as cell growth at 100 uM incubated for 48 hrs by sulforhodamine B assay relative to control; conditions: read-out: Activity
compound,measurement,setting,value
Cc1cc(C)c(NC(=O)c2sc3nc4c(cc3c2N)CN(Cc2ccccc2)CC4)c(C)c1,growth at 0.01 µM,[1],99%
same,growth at 0.01 µM,[2],93%
same,growth at 0.01 µM,[3],95%
same,growth at 0.01 µM,[4],94%
same,growth at 0.01 µM,[5],100%
same,growth at 0.1 µM,[6],97%
same,growth at 0.1 µM,[7],98%
same,growth at 0.1 µM,[8],100%
same,growth at 0.1 µM,[9],103%
same,growth at 0.1 µM,[10],100%
same,growth at 0.1 µM,[11],105%
same,growth at 0.1 µM,[12],96%
same,growth at 0.1 µM,[13],94%
same,growth at 0.1 µM,[14],91%
same,growth at 0.1 µM,[15],104%
same,growth at 1 µM,[16],102%
same,growth at 1 µM,[17],66%
same,growth at 1 µM,[18],87%
same,growth at 1 µM,[19],92%
same,growth at 1 µM,[20],99%
same,growth at 1 µM,[21],80%
same,growth at 1 µM,[22],58%
same,growth at 1 µM,[23],61%
same,growth at 1 µM,[24],63%
same,growth at 100 µM,[25],20%
same,growth at 100 µM,[26],39%
same,growth at 100 µM,[27],-9%
same,growth at 100 µM,[28],5%
same,growth at 100 µM,[29],4%
same,growth at 100 µM,[30],15%
same,GI50,[31],903 nM
same,LC50 (concentration killing 50% of cells),[31],> 100 µM
same,TGI,[31],> 100 µM
same,GI50,[32],4.15 µM
same,TGI,[32],> 100 µM
same,CC50,[32],> 100 µM
same,GI50,[33],1890 nM
same,LC50 (concentration killing 50% of cells),[33],> 100 µM
same,TGI,[33],64.7 µM
same,GI50,[34],5750 nM
same,TGI,[34],58.9 µM
same,CC50,[34],> 100 µM
CCc1ccccc1NC(=O)c1sc2nc3c(cc2c1N)C(=O)CCC3,growth at 0.01 µM,[1],102%
same,growth at 0.01 µM,[2],99%
same,growth at 0.01 µM,[3],96%
same,growth at 0.01 µM,[4],93%
same,growth at 0.01 µM,[5],97%
same,growth at 0.1 µM,[6],89%
same,growth at 0.1 µM,[7],103%
same,growth at 0.1 µM,[8],96%
same,growth at 0.1 µM,[9],98%
same,growth at 0.1 µM,[10],100%
same,growth at 0.1 µM,[11],95%
same,growth at 0.1 µM,[12],29%
same,growth at 0.1 µM,[13],88%
same,growth at 0.1 µM,[14],72%
same,growth at 0.1 µM,[15],97%
same,growth at 1 µM,[16],40%
same,growth at 1 µM,[17],13%
same,growth at 1 µM,[18],45%
same,growth at 1 µM,[19],33%
same,growth at 1 µM,[20],39%
same,growth at 1 µM,[21],52%
same,growth at 1 µM,[22],-14%
same,growth at 1 µM,[23],17%
same,growth at 1 µM,[24],-4%
same,growth at 100 µM,[25],18%
same,growth at 100 µM,[26],23%
same,growth at 100 µM,[27],13%
same,growth at 100 µM,[28],7%
same,growth at 100 µM,[35],-17%
same,growth at 100 µM,[29],35%
same,GI50,[31],203 nM
same,LC50 (concentration killing 50% of cells),[31],> 100 µM
same,TGI,[31],> 100 µM
same,GI50,[32],0.529 µM
same,TGI,[32],> 100 µM
same,CC50,[32],> 100 µM
same,GI50,[33],257 nM
same,LC50 (concentration killing 50% of cells),[33],> 100 µM
same,TGI,[33],≥ 100 µM
same,GI50,[34],1250 nM
same,TGI,[34],> 100 µM
same,CC50,[34],> 100 µM
Cc1ccc(NC(=O)c2sc3nc4c(cc3c2N)C(=O)CCC4)cc1C,growth at 0.01 µM,[1],103%
same,growth at 0.01 µM,[2],99%
same,growth at 0.01 µM,[3],99%
same,growth at 0.01 µM,[4],96%
same,growth at 0.01 µM,[5],98%
same,growth at 0.1 µM,[6],97%
same,growth at 0.1 µM,[7],106%
same,growth at 0.1 µM,[8],97%
same,growth at 0.1 µM,[9],102%
same,growth at 0.1 µM,[10],104%
same,growth at 0.1 µM,[11],98%
same,growth at 0.1 µM,[12],60%
same,growth at 0.1 µM,[13],82%
same,growth at 0.1 µM,[14],78%
same,growth at 0.1 µM,[15],85%
same,growth at 1 µM,[16],49%
same,growth at 1 µM,[17],17%
same,growth at 1 µM,[18],37%
same,growth at 1 µM,[19],42%
same,growth at 1 µM,[20],42%
same,growth at 1 µM,[21],50%
same,growth at 1 µM,[22],-17%
same,growth at 1 µM,[23],18%
same,growth at 1 µM,[24],-9%
same,growth at 100 µM,[25],36%
same,growth at 100 µM,[26],37%
same,growth at 100 µM,[27],9%
same,growth at 100 µM,[28],10%
same,growth at 100 µM,[35],20%
same,growth at 100 µM,[29],22%
same,GI50,[31],468 nM
same,LC50 (concentration killing 50% of cells),[31],> 100 µM
same,TGI,[31],35 µM
same,GI50,[32],6.41 µM
same,TGI,[32],76.2 µM
same,CC50,[32],> 100 µM
same,GI50,[33],328 nM
same,LC50 (concentration killing 50% of cells),[33],> 100 µM
same,TGI,[33],> 100 µM
same,GI50,[34],1510 nM
same,TGI,[34],> 100 µM
same,CC50,[34],> 100 µM
